We go through 31 molecules from ChEMBL document CHEMBL2375244 (J Med Chem, 2013).

The IC50 is the point on the concentration scale where inhibition reaches its midpoint.

The target in assay [1] is T1, CDK2/Cyclin A2 (Homo sapiens, UniProt P24941). Put plainly: Inhibition of human CDK2/Cyclin A2 using PKTPKKAKKL as substrate by PK/LDH spectrophotometric analysis. It counts as protein-complex assay.
Assay [2] concerns the target T1, CDK2/Cyclin A2. Kind of assay: Inhibition of human CDK2/Cyclin A2 using PKTPKKAKKL as substrate by fluorescence assay. The assay is classed as protein-complex assay.
In assay [3] the test system is BT-549. Put plainly: Cytotoxicity against human BT549 cells after 72 hrs by resazurin/resorufin-based fluorescence assay. The assay is classed as functional, cell-based. The note with it: BT-549, 72 h. The method in brief: (§1)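 CellTiter-Blue viability: 1200 cells per well seeded, incubated overnight at 37 °C, 5% CO₂; drugs serially diluted 2:3 in medium, four replicate wells per concentration plus four diluent-only control wells; 72 h exposure; resazurin reduction to resorufin read by fluorescence (579 nm ex/584 nm em). IC50 is the average of three data sets, each using nine concentrations between 0.004 μM and 12.5 μM.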

Assay [4] is described as follows: Cytotoxicity against human RPMI18226 cells after 72 hrs by resazurin/resorufin-based fluorescence assay. The assay is classed as functional, cell-based. The note with it: RPMI18226, 72 h.
Assay [5] deals with SW872. Put plainly: Cytotoxicity against human SW872 cells after 72 hrs by resazurin/resorufin-based fluorescence assay. The note with it: SW872, 72 h. It counts as functional, cell-based. For orientation: Resazurin is reduced to fluorescent resorufin, in cell work by metabolically active cells.
For assay [6], the system named is MCF7. Kind of assay: Cytotoxicity against human MCF7 cells after 72 hrs by resazurin/resorufin-based fluorescence assay. It counts as functional, cell-based. The note with it: MCF7, 72 h.
In assay [7] the test system is HOS-TE85. Put plainly: Cytotoxicity against human MNNG-HOS cells after 72 hrs by resazurin/resorufin-based fluorescence assay. It counts as functional, cell-based. Particulars: HOS-TE85, 72 h.
Assay [8] can be described thus: Cytotoxicity against human MDA-MB-436 cells after 72 hrs by resazurin/resorufin-based fluorescence assay. It counts as functional, cell-based. The note with it: MDA-MB-436, 72 h.
For assay [9], the system named is U-266. Put plainly: Cytotoxicity against human U266 cells after 72 hrs by resazurin/resorufin-based fluorescence assay. It counts as functional, cell-based. The note with it: U-266, 72 h.
The nature of assay [10]: Cytotoxicity against human NCI-H929 cells after 72 hrs by resazurin/resorufin-based fluorescence assay. It counts as functional, cell-based. The note with it: NCI-H929, 72 h.
In assay [11] the test system is MDA-MB-231. Put plainly: Cytotoxicity against human MDA-MB-231 cells after 72 hrs by resazurin/resorufin-based fluorescence assay. It counts as functional, cell-based. The note with it: MDA-MB-231, 72 h.
Assay [12] relates to SK-UT-1. Put plainly: Cytotoxicity against human SK-UT-1 cells after 72 hrs by resazurin/resorufin-based fluorescence assay. It counts as functional, cell-based. The note with it: SK-UT-1, 72 h.
The test system of assay [13] is T47D. Put plainly: Cytotoxicity against human T47D cells after 72 hrs by resazurin/resorufin-based fluorescence assay. The assay is classed as functional, cell-based.
In assay [14] the test system is SK-ES1. Put plainly: Cytotoxicity against human SK-ES-1 cells after 72 hrs by resazurin/resorufin-based fluorescence assay. It counts as functional, cell-based. Particulars: SK-ES1, 72 h.
Assay [15] concerns A673. Kind of assay: Cytotoxicity against human A673 cells after 72 hrs by resazurin/resorufin-based fluorescence assay. It counts as functional, cell-based. The note with it: A673, 72 h.
Assay [16] deals with SK-BR-3. Put plainly: Cytotoxicity against human SK-BR-3 cells after 72 hrs by resazurin/resorufin-based fluorescence assay. The assay is classed as functional, cell-based. Particulars: SK-BR-3, 72 h. The method in brief:
as §1

Assay [17] in a line: Cytotoxicity against mouse GC-1 cells after 72 hrs by MTT assay. It counts as functional, cell-based. The note with it: GC-1, 72 h. The method in brief:
(§2)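 Cells kept in RPMI or DMEM with 10% FBS at 37 °C, 5% CO₂ and allowed to attach overnight; 72 h with increasing inhibitor concentrations; then 1 mg/mL MTT for 3 h, DMSO solubilisation, OD read at 540 nm. Testis lines had culture conditions adapted to them. Dose-response in triplicate, 9 concentrations between 0.02 and 100 μM, averaged.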
(In general: Tetrazolium assays rely on reduction of a dye to a coloured formazan, in cell work by metabolically active cells.)

Assay [18] is described as follows: Cytotoxicity against mouse TM4 cells after 72 hrs by MTT assay. The assay is classed as functional, cell-based. The note with it: TM4, 72 h. In outline: as §2
A short description of assay [19]: Cytotoxicity against mouse GC-2 cells after 72 hrs by MTT assay. It counts as functional, cell-based. Particulars: GC-2, 72 h. The method in brief:
as §2

Turning to `Nc1nc(Nc2cccc(F)c2)sc1C(=O)c1ccccc1`, in assay [1], the IC50 was 5.7 µM.
With `Cc1ccccc1C(=O)c1sc(Nc2ccc(S(N)(=O)=O)cc2)nc1N`, in assay [1], inhibition was half-maximal at 4.8 µM (IC50).
On the same count and under the same terms, as for `NC(=O)c1sc(Nc2ccc(S(N)(=O)=O)cc2)nc1N`, the figure is 4.8 µM; as for `Nc1nc(Nc2ccc(S(N)(=O)=O)cc2)sc1C(=O)c1cccc(O)c1`, 1.5 µM; as for `Nc1nc(Nc2cccc(S(N)(=O)=O)c2)sc1C(=O)c1cccnc1`, 7.8 µM.
On the same count and under the same terms, as for `COC(=O)c1ccccc1C(=O)c1sc(Nc2ccc(S(N)(=O)=O)cc2)nc1N`, the figure is 32 µM.
In the case of `Nc1nc(Nc2ccc(S(N)(=O)=O)cc2)sc1C(=O)c1ccc(S(N)(=O)=O)cc1`, the IC50 in [2] is 0.07 µM; in [3], greater than 10 µM; in assay [4] it was greater than 10 µM; in assay [5], greater than 10 µM; in assay [6], greater than 10 µM; in assay [7], greater than 10 µM. Also, the IC50 was greater than 10 µM in [8]; 7.2 µM in assay [9]; greater than 10 µM in [10]; greater than 10 µM in [11]; greater than 10 µM in assay [12]; 8.7 µM in assay [13]. The concentration for half-maximal inhibition (IC50) in assay [14], in [15] and in [16] was greater than 10 µM in each case.
`C=CCNc1nc(N)c(C(=O)C(C)(C)C)s1` came in with an IC50 in [1] greater than 100 µM.
As for `NC(=O)c1sc(Nc2ccccc2)nc1N`, the concentration for half-maximal inhibition (IC50) is greater than 60 µM in assay [17], greater than 60 µM in assay [18], greater than 60 µM in assay [19] and greater than 100 µM in assay [1].
In the case of `CC(C)Nc1nc(N)c(C(=O)c2cccnc2)s1`, the IC50 in [2] is 0.52 µM. This counts as sub-micromolar.
For `C=CCNc1nc(N)c(C(=O)c2ccc(OC)cc2)s1`, the IC50 in assay [1] is 35 µM.
The same measure, in the same setting: as for `CNc1nc(N)c(C(=O)c2ccccc2)s1`, the figure is 95 µM.
Regarding `Nc1nc(Nc2ccccc2)sc1C(=O)c1ccccc1`, the IC50 in assay [2] came to 0.93 µM; in assay [17], 11 µM; in assay [18] it was 12 µM; in [19] it was 11 µM.
`CC(C)Nc1nc(N)c(C(=O)c2ccccc2)s1` showed an IC50 in assay [1] of 2 µM.
Same read-out and setting: as for `C=CCNc1nc(N)c(C(=O)c2ccncc2)s1`, the figure is 49 µM; as for `C=CCNc1nc(N)c(C(C)=O)s1`, greater than 100 µM; as for `Nc1nc(Nc2ccc(S(N)(=O)=O)cc2)sc1C(=O)C1CCCCC1`, 3.5 µM.
On the same count and under the same terms, as for `Nc1nc(Nc2ccccc2)sc1C(=O)c1cccc([N+](=O)[O-])c1`, the figure is 2.2 µM; as for `C=CCNc1nc(N)c(C(=O)c2ccc(F)cc2)s1`, greater than 100 µM.
For the molecule `C=CCNc1nc(N)c(C(=O)c2ccc3ccccc3c2)s1`, the 50% inhibitory concentration (IC50) in assay [1] amounted to 5 µM.
Same read-out and setting: as for `CCOC(=O)c1sc(Nc2ccccc2)nc1N`, the figure is greater than 100 µM.
On the same count and under the same terms, as for `Nc1ccc(C(=O)c2sc(Nc3ccc(S(N)(=O)=O)cc3)nc2N)cc1`, the figure is 8.8 µM.
In [1], `CC(=O)c1sc(Nc2ccccc2)nc1N` showed an IC50 greater than 100 µM.
`NC(=O)c1ccc(Nc2nc(N)c(C(=O)c3cccnc3)s2)cc1` returned an IC50 in assay [2] of 0.2 µM. This counts as sub-micromolar.
In assay [1], `Nc1nc(Nc2ccc(C(=O)O)cc2)sc1C(=O)c1cccnc1` gave an IC50 of 4 µM. That is a single-digit micromolar value.
The same measure, in the same setting: as for `Nc1nc(Nc2ccccc2)sc1C(=O)c1cccc(C(F)(F)F)c1`, the figure is greater than 100 µM; as for `Nc1nc(NC2CCNCC2)sc1C(=O)c1cccnc1`, 43 µM.
On the same count and under the same terms, as for `Nc1nc(Nc2ccccc2)sc1C(=O)c1cc(C(F)(F)F)cc(C(F)(F)F)c1`, the figure is greater than 100 µM; as for `Nc1nc(Nc2ccc(C(F)(F)F)cc2)sc1C(=O)c1ccccc1`, greater than 100 µM.
In the case of `C=CCNc1nc(N)c(C(=O)c2ccc(C)cc2)s1`, in assay [1], the midpoint of inhibition, the IC50, lay at 37 µM.
With `Nc1nc(Nc2ccccc2)sc1C(=O)c1cccc(F)c1`, the IC50 in assay [17] is 3.6 µM; in [18] it was 5.1 µM; in [19] it was 4.1 µM; in assay [1], 1.6 µM.
